Source: ChEMBL document CHEMBL3400070, “Determination of the active stereoisomer of the MEP pathway-targeting antimalarial agent MMV008138, and initial structure-activity studies” (Bioorg Med Chem Lett, 2015)
Activity calls are given as the source filed them. The rule behind the calls is not given here.

What was measured:
Assay type in all cases: functional
Plasmodium falciparum [1] = assay: Antimalarial activity against MRA-150, chloroquine, pyrimethamine, mefloquine-resistant asexual blood stage Plasmodium falciparum Dd2 after 72 hrs by SYBR green assay; conditions: Dd2, 72 h
Summary of the method: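 Dd2 parasites were kept in O-positive human erythrocytes in RPMI 1640 with Albumax I, hypoxanthine and HEPES. Ring-stage cultures (1% hematocrit, 1% parasitemia) were given eight- or ten-point dilutions of 20 to 0.02 μM in 0.1% DMSO for 72 h at 37 °C under low O2. Growth was read by SYBR green, with uninfected-erythrocyte background and normalisation to untreated 0.1% DMSO controls. IC50 came from a four-parameter variable-slope fit, mean of ≥2 independent experiments ± S.D.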

Escherichia coli = assay: Antibacterial activity against Escherichia coli BL21(DE3) after 18 hrs by cell density meter
Summary of the method: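 Overnight culture (37 °C, 200 rpm) diluted 100-fold into LB, grown to OD600 ~0.6, then diluted 10,000-fold; mixed 1:1 with compound prediluted in LB at 500, 250 and 125 μM; 5% DMSO final. Incubated 18 h, 37 °C, 200 rpm; growth normalized to untreated inoculum and compared with 5% DMSO vehicle; controls fosmidomycin 100 μM, uninoculated medium; three independent experiments.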

Plasmodium falciparum [2] = assay: Antimalarial activity against MRA-150, chloroquine, pyrimethamine, mefloquine-resistant asexual blood stage Plasmodium falciparum Dd2 assessed as rescue at 2.5 uM after 72 hrs by SYBR green assay in presence of 200 uM IPP
Plasmodium falciparum [3] = assay: Antimalarial activity against MRA-150, chloroquine, pyrimethamine, mefloquine-resistant asexual blood stage Plasmodium falciparum Dd2 assessed as rescue after 72 hrs by SYBR green assay in presence of 200 uM IPP; conditions: Dd2, 72 h
Summary of the method: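 Ring-stage Dd2 cultures (1% hematocrit, 1% parasitemia, human erythrocytes) were grown with 200 μM IPP and a 10 to 0.02 μM serial dilution for 72 h at 37 °C under reduced O2. Growth was read by SYBR green and normalised to untreated 0.1% DMSO controls. Data are the mean ± S.D. of two or more independent experiments.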

Plasmodium falciparum [4] = assay: Antimalarial activity against MRA-150, chloroquine, pyrimethamine, mefloquine-resistant asexual blood stage Plasmodium falciparum Dd2 assessed as rescue at 5 uM after 72 hrs by SYBR green assay in presence of 200 uM IPP
Plasmodium falciparum [5] = assay: Antimalarial activity against MRA-150, chloroquine, pyrimethamine, mefloquine-resistant asexual blood stage Plasmodium falciparum Dd2 assessed as rescue at 10 uM after 72 hrs by SYBR green assay in presence of 200 uM IPP
Summary of the method: (§1)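 Single-concentration test (10 or 20 μM) run with or without 200 μM IPP on ring-stage Dd2 cultures (1% hematocrit, 1% parasitemia) in human erythrocytes. Incubation was 72 h at 37 °C under reduced O2. Growth was read by SYBR green, with background from uninfected erythrocytes and normalisation to untreated DMSO vehicle controls.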

Plasmodium falciparum [6] = assay: Antimalarial activity against MRA-150, chloroquine, pyrimethamine, mefloquine-resistant asexual blood stage Plasmodium falciparum Dd2 assessed as rescue at 20 uM after 72 hrs by SYBR green assay in presence of 200 uM IPP; summary of the method: as §1
Plasmodium falciparum [7] = assay: Antimalarial activity against MRA-150, chloroquine, pyrimethamine, mefloquine-resistant asexual blood stage Plasmodium falciparum Dd2 at 10000 nM after 72 hrs by SYBR green assay; conditions: Dd2, 72 h, read-out: GI; summary of the method: as §1
Plasmodium falciparum [8] = assay: Antimalarial activity against MRA-150, chloroquine, pyrimethamine, mefloquine-resistant asexual blood stage Plasmodium falciparum Dd2 at 20000 nM after 72 hrs by SYBR green assay; conditions: Dd2, 72 h, read-out: GI; summary of the method: as §1

COc1ccc([C@H]2N[C@H](C(=O)O)Cc3c2[nH]c2ccccc32)c(OC)c1
IC50 (Plasmodium falciparum [1]): > 20 µM

CNC(=O)[C@@H]1Cc2c([nH]c3ccccc23)[C@@H](c2ccc(Cl)cc2Cl)N1
Activity (Escherichia coli): inactive | Activity (Plasmodium falciparum [2]): 100% | IC50 (Plasmodium falciparum [1]): 0.19 µM | IC50 (Plasmodium falciparum [3]): > 10 µM

O=C(O)[C@@H]1Cc2c([nH]c3ccccc23)[C@@H](c2ccc(F)cc2F)N1
Activity (Escherichia coli): inactive | IC50 (Plasmodium falciparum [1]): 0.78 µM | Activity (Plasmodium falciparum [4]): 100% | IC50 (Plasmodium falciparum [3]): > 10 µM

O=C(O)C1Cc2c([nH]c3ccccc23)C(c2ccc(Cl)cc2Cl)N1 (stereo not given)
Activity (Plasmodium falciparum [2]): 100% | IC50 (Plasmodium falciparum [1]): 0.21 µM

COc1ccc([C@H]2N[C@H](C(=O)O)Cc3c2[nH]c2ccccc32)cc1OC
IC50 (Plasmodium falciparum [1]): > 20 µM

Cc1ccc([C@@H]2N[C@H](C(=O)O)Cc3c2[nH]c2ccccc32)c(C)c1
IC50 (Plasmodium falciparum [1]): > 10 µM

O=C(NC1CCCCC1)[C@@H]1Cc2c([nH]c3ccccc23)[C@@H](c2ccc(Cl)cc2Cl)N1
Activity (Plasmodium falciparum [5]): 0% | IC50 (Plasmodium falciparum [1]): 2.83 µM

O=C(O)[C@@H]1Cc2c([nH]c3ccccc23)[C@@H](c2ccccc2Cl)N1
Activity (Plasmodium falciparum [5]): 60% | IC50 (Plasmodium falciparum [1]): 3.28 µM

COC(=O)[C@@H]1Cc2c([nH]c3ccccc23)[C@@H](c2ccc(Cl)cc2Cl)N1
Activity (Plasmodium falciparum [6]): 20% | IC50 (Plasmodium falciparum [1]): 6.8 µM

COC(=O)[C@H]1Cc2c([nH]c3ccccc23)[C@H](c2ccc(Cl)cc2Cl)N1
Activity (Plasmodium falciparum [6]): 0% | IC50 (Plasmodium falciparum [1]): 7.7 µM

CNC(=O)[C@@H]1Cc2c([nH]c3ccccc23)[C@@H](c2ccc(C(F)(F)F)cc2C(F)(F)F)N1
IC50 (Plasmodium falciparum [1]): > 10 µM

Cc1ccc([C@@H]2N[C@H](C(=O)O)Cc3c2[nH]c2ccccc32)c(Cl)c1
IC50 (Plasmodium falciparum [1]): > 10 µM

O=C(O)[C@@H]1Cc2c([nH]c3ccccc23)[C@@H](c2ccc(C(F)(F)F)cc2C(F)(F)F)N1
IC50 (Plasmodium falciparum [1]): > 10 µM

CN1CC(=O)N2[C@H](c3ccc4c(c3)OCO4)c3[nH]c4ccccc4c3C[C@@H]2C1=O [TADALAFIL]
IC50 (Plasmodium falciparum [1]): > 20 µM

CNC(=O)[C@@H]1Cc2c([nH]c3ccccc23)[C@@H](c2ccc(C)cc2Cl)N1
Activity (Escherichia coli): inactive | Activity (Plasmodium falciparum [2]): 100% | IC50 (Plasmodium falciparum [1]): 0.34 µM

O=C(O)[C@@H]1Cc2c([nH]c3ccccc23)[C@@H](c2ccc(Cl)cc2Cl)N1
Activity (Escherichia coli): inactive | Activity (Plasmodium falciparum [2]): 100% | IC50 (Plasmodium falciparum [1]): 0.25 µM | IC50 (Plasmodium falciparum [3]): > 10 µM

CNC(=O)[C@@H]1Cc2c([nH]c3ccccc23)[C@@H](c2ccc(F)cc2F)N1
Activity (Escherichia coli): inactive | Activity (Plasmodium falciparum [2]): 100% | IC50 (Plasmodium falciparum [1]): 1.2 µM

O=C(O)[C@@H]1Cc2c([nH]c3ccccc23)[C@H](c2ccc(Cl)cc2Cl)N1
IC50 (Plasmodium falciparum [1]): > 10 µM

CNC(=O)[C@@H]1Cc2c([nH]c3ccccc23)[C@@H](c2ccc(Cl)cc2C)N1
Activity (Plasmodium falciparum [5]): 50% | IC50 (Plasmodium falciparum [1]): 1.85 µM

CNC(=O)[C@@H]1Cc2c([nH]c3ccccc23)[C@@H](c2ccc(C)cc2C)N1
inhibition of growth at 10 µM (Plasmodium falciparum [7]): 70%

Clc1ccc(C2NCCc3c2[nH]c2ccccc32)c(Cl)c1 (racemic)
IC50 (Plasmodium falciparum [1]): 10 µM

NC(=O)[C@@H]1Cc2c([nH]c3ccccc23)[C@@H](c2ccc(Cl)cc2Cl)N1
Activity (Plasmodium falciparum [5]): 50% | IC50 (Plasmodium falciparum [1]): 1.2 µM

O=C(O)[C@@H]1Cc2c([nH]c3ccccc23)[C@@H](c2ccc(Cl)cc2)N1
Activity (Plasmodium falciparum [5]): 50% | IC50 (Plasmodium falciparum [1]): 1.17 µM

CC(C)NC(=O)[C@@H]1Cc2c([nH]c3ccccc23)[C@@H](c2ccc(Cl)cc2Cl)N1
inhibition of growth at 10 µM (Plasmodium falciparum [7]): 50%

CNNC(=O)[C@@H]1Cc2c([nH]c3ccccc23)[C@@H](c2ccc(Cl)cc2Cl)N1
Activity (Plasmodium falciparum [5]): 80% | IC50 (Plasmodium falciparum [1]): 1.94 µM

Cc1cc(Cl)ccc1[C@H]1N[C@H](C(=O)O)Cc2c1[nH]c1ccccc21
Activity (Escherichia coli): inactive | Activity (Plasmodium falciparum [2]): 100% | IC50 (Plasmodium falciparum [1]): 0.7 µM | IC50 (Plasmodium falciparum [3]): > 10 µM

O=CN(O)CCCP(=O)(O)O [FOSMIDOMYCIN]
Activity (Plasmodium falciparum [5]): 100%

Cc1ccc([C@H]2N[C@H](C(=O)O)Cc3c2[nH]c2ccccc32)c(C)c1
inhibition of growth at 10 µM (Plasmodium falciparum [7]): 70%

Cc1ccc([C@H]2N[C@H](C(=O)O)Cc3c2[nH]c2ccccc32)c(Cl)c1
Activity (Escherichia coli): inactive | Activity (Plasmodium falciparum [2]): 100% | IC50 (Plasmodium falciparum [1]): 0.41 µM | IC50 (Plasmodium falciparum [3]): > 10 µM

O=C(O)[C@H]1Cc2c([nH]c3ccccc23)[C@@H](c2ccc(Cl)cc2Cl)N1
Activity (Plasmodium falciparum [5]): 60% | IC50 (Plasmodium falciparum [1]): 3 µM

COC(=O)[C@@H]1Cc2c([nH]c3ccccc23)[C@@H](c2ccccc2)N1
inhibition of growth at 20 µM (Plasmodium falciparum [8]): 20%

O=C(O)[C@@H]1Cc2c([nH]c3ccccc23)[C@H](c2ccc(F)cc2F)N1
IC50 (Plasmodium falciparum [1]): > 20 µM

CCCCNC(=O)[C@@H]1Cc2c([nH]c3ccccc23)[C@@H](c2ccc(Cl)cc2Cl)N1
inhibition of growth at 10 µM (Plasmodium falciparum [7]): 80%

O=C(O)[C@@H]1Cc2c([nH]c3ccccc23)[C@H](c2ccccc2)N1
IC50 (Plasmodium falciparum [1]): > 10 µM

O=C(O)[C@H]1Cc2c([nH]c3ccccc23)[C@H](c2ccc(Cl)cc2Cl)N1
IC50 (Plasmodium falciparum [1]): > 10 µM

O=C(O)[C@@H]1Cc2c([nH]c3ccccc23)[C@@H](c2ccccc2)N1
IC50 (Plasmodium falciparum [1]): > 10 µM
